Test results taken from publication PMC8435006 (ACS infectious diseases, 2021).

Tests used:
[1] = biological target: L1 (B3 MBL) (Stenotrophomonas maltophilia, UniProt P52700); test: Ki by imipenem hydrolysis, purified recombinant L1; type: biochemical; details: read-out: Ki against L1; MMTZs; imipenem substrate, 30 °C, pH 7.5, 20 μM ZnSO4
Outline: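 Steady-state imipenem hydrolysis by purified L1 (2 nM final) at 30 °C, followed as the absorbance decrease at 300 nm (Δε300 = −9000 M−1cm−1). Buffer was 10 mM HEPES pH 7.5, 200 mM NaCl, 50 mg/L BSA and 20 μM ZnSO4. Inhibitor came from a DMSO stock diluted into buffer, and enzyme was added last. Rates from slopes were fitted to a competitive inhibition model for Ki.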

[2] = tested on: E. coli DH10B expressing NDM-1; test: Imipenem MIC potentiation, broth microdilution, NDM-1 producer; type: cell-based; details: 100 μg/mL MMTZ; E. coli DH10B producing NDM-1
[3] = tested on: E. coli DH10B expressing Sfh-I; test: Imipenem MIC potentiation, broth microdilution, Sfh-I producer; type: cell-based; details: 100 μg/mL MMTZ; E. coli DH10B producing Sfh-I
[4] = tested on: E. coli DH10B expressing L1; test: Imipenem MIC potentiation, broth microdilution, L1 producer; type: cell-based
[5] = biological target: NDM-1 (B1 MBL); details: read-out: Ki against NDM-1; MMTZs; same protocol; ref 6 (Rossi et al); cited from earlier work
[6] = biological target: VIM-2 (B1 MBL); details: read-out: Ki against VIM-2; MMTZs; same protocol; ref 6 (Rossi et al); cited from earlier work
[7] = biological target: IMP-1 (B1 MBL); details: read-out: Ki against IMP-1; MMTZs; same protocol; ref 6 (Rossi et al); cited from earlier work
[8] = biological target: CphA; details: read-out: Ki against CphA; captopril isomers; ref Table S1; cited from earlier work
[9] = biological target: Sfh-I (B2 MBL) (Serratia fonticola, UniProt Q9RMI1); test: Ki by imipenem hydrolysis, purified recombinant Sfh-I; type: biochemical; details: ratio of Ki values
Outline: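 Sfh-I (2 nM final) hydrolysing imipenem at 30 °C, monitored at 300 nm under steady-state conditions in 10 mM HEPES pH 7.5, 200 mM NaCl, 50 mg/L BSA, with no added zinc. Reactions were started by adding enzyme to the substrate plus inhibitor (DMSO stock diluted in buffer). Ki came from competitive-model fits of the rates, and the fold value is the ratio of Ki values.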

[10] = 50 μg/mL inhibitor, L1-expressing E. coli DH10B
[11] = 100 μg/mL MMTZ, E. coli DH10B producing L1

L1 (B3 MBL), sequence (P52700 34-290): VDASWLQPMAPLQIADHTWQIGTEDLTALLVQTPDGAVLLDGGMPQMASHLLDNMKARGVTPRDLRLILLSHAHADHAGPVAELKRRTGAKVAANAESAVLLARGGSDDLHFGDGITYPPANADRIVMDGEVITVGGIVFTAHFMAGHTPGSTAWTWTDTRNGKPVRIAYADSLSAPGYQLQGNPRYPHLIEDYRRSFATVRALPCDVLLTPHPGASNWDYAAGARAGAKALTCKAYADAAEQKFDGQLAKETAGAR

Row | SMILES | Ki [1] [nM] | Reduction of imipenem MIC [2] | Reduction of imipenem MIC [3] | Reduction of imipenem MIC [4, 10] | Reduction of imipenem MIC [4, 11] | Ki [5] [nM] | Ki [6] [nM] | Ki [7] [nM] | Ki [8] [nM] | Fold less potent against Sfh-I than L-anti-1a [9]
1 | CCOC(=O)[C@]1(CS)N[C@@H](C(=O)O)C(C)(C)S1 [D-syn-1b] | 4000 ± 600 | least effect | least effect | four-fold | least effect | 600 ± 50 | 1900 ± 100 | 2000 ± 200 | – | –
2 | CCOC(=O)[C@@]1(CS)N[C@H](C(=O)O)C(C)(C)S1 [L-syn-1b] | 28000 ± 3000 | – | – | four-fold | – | 8000 ± 1000 | 3600 ± 400 | 6000 ± 600 | – | –
3 | CCOC(=O)[C@]1(CS)N[C@H](C(=O)O)C(C)(C)S1 [L-anti-1b] | 20000 ± 2000 | – | – | four-fold | – | 440 ± 60 | 750 ± 90 | 460 ± 50 | – | –
4 | C[C@H](CS)C(=O)N1CCC[C@@H]1C(=O)O [D-captopril] | – | – | – | – | – | – | – | – | 72000 | –
5 | CCOC(=O)[C@@]1(CS)N[C@@H](C(=O)O)CS1 [D-anti-1a] | 4000 ± 500 | – | – | – | – | 2500 ± 500 | 390 ± 40 | 1300 ± 100 | – | 125 – 800 fold
6 | CCOC(=O)[C@]1(CS)N[C@H](C(=O)O)CS1 [L-anti-1a] | 10000 ± 800 | 4 fold | 4 fold | – | 4 fold | 5200 ± 700 | 380 ± 50 | 1000 ± 200 | – | –
7 | CCOC(=O)[C@@]1(CS)N[C@@H](C(=O)O)C(C)(C)S1 [D-anti-1b] | 1400 ± 200 | – | – | – | – | 3100 ± 300 | 900 ± 100 | 930 ± 80 | – | 125 – 800 fold
8 | C[C@H](CS)C(=O)N1CCC[C@H]1C(=O)O [L-captopril] | – | – | – | – | – | – | – | – | 950000 | –
